# Assay results taken from ChEMBL document CHEMBL2176933 (J Med Chem, 2012).
# Key:
# Mus musculus [1] = species on record: Mus musculus; assay: Genotoxicity in mouse by micronucleus study; assay type: toxicity, organism-based; conditions: in vivo
# PBL = assay: Genotoxicity in human PBL assessed as induction of micronuclei formation; assay type: toxicity, cell-based
# [2] = Selectivity ratio of Ki for TTK to Ki for LRRK2
# Method in brief: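 Ratio computed as TTK Ki, from a Lanthascreen assay, divided by LRRK2 Ki from the biochemical assay.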
# [3] = biological target: T1, Dual specificity protein kinase TTK (Homo sapiens, UniProt P33981); assay: Inhibition of TTK
# T1 sequence (P33981 whole entry): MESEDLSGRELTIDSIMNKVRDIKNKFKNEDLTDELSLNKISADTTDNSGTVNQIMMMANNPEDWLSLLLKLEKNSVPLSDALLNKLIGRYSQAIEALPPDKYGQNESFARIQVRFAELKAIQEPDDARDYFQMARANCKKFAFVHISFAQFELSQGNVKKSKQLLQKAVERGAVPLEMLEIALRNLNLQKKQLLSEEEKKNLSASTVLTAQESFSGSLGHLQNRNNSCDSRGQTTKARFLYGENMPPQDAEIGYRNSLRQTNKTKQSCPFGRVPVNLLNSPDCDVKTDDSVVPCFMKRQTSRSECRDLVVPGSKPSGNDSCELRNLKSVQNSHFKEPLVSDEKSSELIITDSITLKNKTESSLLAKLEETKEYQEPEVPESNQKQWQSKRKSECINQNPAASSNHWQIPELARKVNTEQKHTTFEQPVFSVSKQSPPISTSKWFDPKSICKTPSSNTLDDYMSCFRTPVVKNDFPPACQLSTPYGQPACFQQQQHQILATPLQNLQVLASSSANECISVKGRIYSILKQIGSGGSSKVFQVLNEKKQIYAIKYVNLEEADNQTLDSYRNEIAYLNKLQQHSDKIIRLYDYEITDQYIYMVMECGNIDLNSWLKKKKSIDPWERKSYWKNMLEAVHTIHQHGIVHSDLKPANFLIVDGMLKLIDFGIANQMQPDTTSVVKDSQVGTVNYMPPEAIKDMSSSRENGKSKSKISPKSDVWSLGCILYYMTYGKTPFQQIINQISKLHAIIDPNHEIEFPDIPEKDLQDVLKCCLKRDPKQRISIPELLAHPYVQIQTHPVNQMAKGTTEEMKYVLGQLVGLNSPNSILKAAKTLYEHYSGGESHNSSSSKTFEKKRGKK
# Method in brief: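 TTK Ki determined in a Lanthascreen biochemical assay.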
# [4] = biological target: T2, Dual specificity protein kinase TTK (Homo sapiens) (UniProt P33981); assay: Inhibition of TTK at 1 uM
# T2 sequence (whole entry): T1 sequence (P33981 whole entry)
# Method in brief: (§1)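 Percent inhibition of TTK activity measured at 0.1 μM and 1 μM in a kinase selectivity profiling panel.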
# [5] = biological target: T2, Dual specificity protein kinase TTK (Homo sapiens); assay: Inhibition of TTK at 0.1 uM; method in brief: as §1
# MDR1 (human) = assay: Apparent permeability from apical to basolateral side of MDCK cells expressing human MDR1; assay type: ADME, cell-based, Canis lupus familiaris; conditions: dog
# Method in brief: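 Transport measured in an MDCK cell line transfected with human P-gp (MDR1); apical-to-basolateral and basolateral-to-apical permeability determined; efflux ratio taken as (B−A)/(A−B).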
# [6] = Plasma protein binding in rat; assay type: ADME, cell-free; conditions: read-out: PPB (converted)
# Method in brief: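 Plasma protein binding measured in vitro in rat plasma; used to convert total clearance to unbound clearance and total to unbound plasma levels.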
# [7] = Clearance in rat hepatocytes; assay type: ADME, cell-based, Liver, Hepatocyte
# Method in brief: (§2)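 Metabolic stability determined in vitro in cryopreserved hepatocytes, human and rat.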
# [8] = Clearance in human hepatocytes; assay type: ADME, cell-based, Liver, Hepatocyte; method in brief: as §2
# [9] = Selectivity ratio of Ki for JAK2 to Ki for LRRK2
# Method in brief: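 Ratio computed as JAK2 Ki divided by LRRK2 Ki, both from biochemical assays.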
# [10] = biological target: T3, Leucine-rich repeat serine/threonine-protein kinase 2 (Homo sapiens, UniProt Q5S007); assay: Inhibition of autophosphorylation of LRRK2 in human HEK293 cells; assay type: cell-based
# T3 sequence (Q5S007 whole entry): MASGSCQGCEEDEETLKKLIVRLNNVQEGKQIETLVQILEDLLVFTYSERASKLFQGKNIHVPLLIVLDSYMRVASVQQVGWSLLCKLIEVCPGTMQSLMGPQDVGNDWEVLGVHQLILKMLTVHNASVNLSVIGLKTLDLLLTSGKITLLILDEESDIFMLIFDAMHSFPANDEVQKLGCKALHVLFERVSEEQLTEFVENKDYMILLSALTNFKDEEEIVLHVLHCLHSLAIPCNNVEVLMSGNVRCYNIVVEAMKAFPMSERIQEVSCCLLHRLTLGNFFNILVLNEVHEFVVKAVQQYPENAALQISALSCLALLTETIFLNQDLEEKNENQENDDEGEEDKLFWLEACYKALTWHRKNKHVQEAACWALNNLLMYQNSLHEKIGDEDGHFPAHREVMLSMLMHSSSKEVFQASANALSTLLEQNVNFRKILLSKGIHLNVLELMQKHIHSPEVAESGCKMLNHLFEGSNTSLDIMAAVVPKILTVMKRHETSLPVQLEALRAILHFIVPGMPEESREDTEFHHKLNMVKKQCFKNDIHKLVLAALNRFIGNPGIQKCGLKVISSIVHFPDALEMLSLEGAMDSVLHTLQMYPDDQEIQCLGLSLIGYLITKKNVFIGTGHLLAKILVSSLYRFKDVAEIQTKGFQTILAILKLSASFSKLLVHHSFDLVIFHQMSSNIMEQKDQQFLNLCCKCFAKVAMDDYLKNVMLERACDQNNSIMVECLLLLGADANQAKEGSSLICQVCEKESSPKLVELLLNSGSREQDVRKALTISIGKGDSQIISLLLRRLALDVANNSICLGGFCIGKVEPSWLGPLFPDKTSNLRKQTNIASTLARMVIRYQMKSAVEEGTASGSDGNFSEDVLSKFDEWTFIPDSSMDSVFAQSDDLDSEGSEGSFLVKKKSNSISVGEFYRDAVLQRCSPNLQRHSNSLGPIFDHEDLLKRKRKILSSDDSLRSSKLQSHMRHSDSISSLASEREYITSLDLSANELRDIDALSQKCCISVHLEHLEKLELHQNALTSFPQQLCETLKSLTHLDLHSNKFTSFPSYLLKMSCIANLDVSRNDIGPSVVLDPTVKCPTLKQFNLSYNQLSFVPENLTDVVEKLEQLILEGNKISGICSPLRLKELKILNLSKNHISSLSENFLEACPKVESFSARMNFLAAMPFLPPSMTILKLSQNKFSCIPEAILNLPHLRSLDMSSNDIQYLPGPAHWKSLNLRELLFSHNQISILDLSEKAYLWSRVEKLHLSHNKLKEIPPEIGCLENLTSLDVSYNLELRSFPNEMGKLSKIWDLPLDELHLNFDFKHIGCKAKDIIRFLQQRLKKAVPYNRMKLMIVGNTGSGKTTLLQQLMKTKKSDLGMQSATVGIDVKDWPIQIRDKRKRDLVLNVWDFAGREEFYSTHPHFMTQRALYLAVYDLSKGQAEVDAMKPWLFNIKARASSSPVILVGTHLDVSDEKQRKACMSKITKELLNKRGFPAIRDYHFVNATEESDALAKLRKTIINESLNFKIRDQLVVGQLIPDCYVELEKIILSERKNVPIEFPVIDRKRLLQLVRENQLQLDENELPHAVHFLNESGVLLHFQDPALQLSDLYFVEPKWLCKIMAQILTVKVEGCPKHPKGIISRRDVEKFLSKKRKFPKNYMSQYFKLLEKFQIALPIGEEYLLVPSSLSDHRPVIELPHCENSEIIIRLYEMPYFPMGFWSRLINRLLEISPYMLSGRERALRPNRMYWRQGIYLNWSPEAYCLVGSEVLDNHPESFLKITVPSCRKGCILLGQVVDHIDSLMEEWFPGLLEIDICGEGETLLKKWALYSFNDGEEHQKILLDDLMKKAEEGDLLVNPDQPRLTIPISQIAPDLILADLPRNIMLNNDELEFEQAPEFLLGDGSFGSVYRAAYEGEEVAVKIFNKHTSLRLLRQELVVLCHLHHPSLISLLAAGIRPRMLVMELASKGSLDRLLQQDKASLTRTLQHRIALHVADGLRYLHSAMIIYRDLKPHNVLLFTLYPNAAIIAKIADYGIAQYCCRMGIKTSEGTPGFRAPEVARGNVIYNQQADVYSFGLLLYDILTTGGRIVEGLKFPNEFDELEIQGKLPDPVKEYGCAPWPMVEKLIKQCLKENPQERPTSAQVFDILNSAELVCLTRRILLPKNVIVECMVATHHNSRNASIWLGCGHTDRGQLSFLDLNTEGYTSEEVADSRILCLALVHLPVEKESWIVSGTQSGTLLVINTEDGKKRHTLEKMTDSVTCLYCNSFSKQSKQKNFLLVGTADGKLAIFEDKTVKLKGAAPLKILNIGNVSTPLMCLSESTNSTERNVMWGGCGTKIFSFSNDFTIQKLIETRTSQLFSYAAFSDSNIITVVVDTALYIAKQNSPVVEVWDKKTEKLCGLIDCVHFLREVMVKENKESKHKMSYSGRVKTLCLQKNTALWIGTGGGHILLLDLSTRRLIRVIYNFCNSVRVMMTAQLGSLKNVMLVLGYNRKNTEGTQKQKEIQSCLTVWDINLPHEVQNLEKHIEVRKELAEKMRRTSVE
# [11] = biological target: T3, Leucine-rich repeat serine/threonine-protein kinase 2; assay: Inhibition of LRRK2 using FAM-LRRKtide as substrate after 120 mins by microfluidic capillary electrophoresis assay
# MDCK = assay: Efflux ratio of permeability from basolateral to apical over apical to basolateral side in MDCK cells expressing human MDR1; conditions: dog
# [12] = Solubility of the compound; assay type: physicochemical
# Cytochrome P450 1A2 = biological target: T4, Cytochrome P450 1A2 (Homo sapiens, UniProt P05177); assay: Time dependent inhibition of CYP1A2; assay type: ADME
# T4 sequence (P05177 whole entry): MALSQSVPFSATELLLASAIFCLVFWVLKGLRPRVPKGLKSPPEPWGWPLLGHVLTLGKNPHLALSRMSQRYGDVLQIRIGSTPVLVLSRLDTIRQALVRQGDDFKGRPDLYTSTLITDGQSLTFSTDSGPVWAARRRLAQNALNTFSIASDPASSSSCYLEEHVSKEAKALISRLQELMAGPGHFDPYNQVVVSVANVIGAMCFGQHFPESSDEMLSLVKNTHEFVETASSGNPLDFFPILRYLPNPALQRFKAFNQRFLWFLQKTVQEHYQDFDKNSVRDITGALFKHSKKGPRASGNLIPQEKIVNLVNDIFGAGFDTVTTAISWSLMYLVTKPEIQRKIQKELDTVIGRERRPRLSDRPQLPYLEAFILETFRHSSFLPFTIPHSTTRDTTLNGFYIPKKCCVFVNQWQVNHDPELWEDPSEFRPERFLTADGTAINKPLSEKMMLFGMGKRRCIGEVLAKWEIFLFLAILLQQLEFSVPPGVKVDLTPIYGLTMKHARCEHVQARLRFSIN
# Nucleic Acid = assay: Ratio of drug level CSF to unbound drug level in plasma in cynomolgus monkey at 10 to 65 mg/kg, po administered for 7 days; assay type: ADME, organism-based, Macaca fascicularis; parameters: dose 10-65 mg/kg, route oral; conditions: in vivo, 168 h
# Method in brief: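 Cynomolgus monkeys in a 7-day repeat-dose toxicity study at 10, 25 and 65 mg/kg. Terminal CSF and plasma levels were taken 24 h after the last dose on day 7. Plasma drug was converted to unbound using in vitro plasma protein binding, and the ratio is expressed as CSF over unbound plasma.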
# Cynomolgus monkey [13] = assay: Unbound plasma AUC (0 to 24 hrs) in cynomolgus monkey at 65 mg/kg, po administered for 7 days; assay type: ADME, organism-based, Macaca fascicularis; parameters: dose 65 mg/kg, route oral; conditions: in vivo
# [14] = Ratio of unbound drug level in brain to plasma in cynomolgus monkey at 10 to 65 mg/kg, po administered for 7 days; assay type: ADME, organism-based, Macaca fascicularis; parameters: dose 10-65 mg/kg, route oral; conditions: brain and plasma (unbound)
# Method in brief: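 Cynomolgus monkeys in a 7-day repeat-dose toxicity study at 10, 25 and 65 mg/kg. Terminal brain and CSF levels were taken 24 h after the day-7 dose. Total brain/plasma levels were converted to an unbound brain/unbound plasma ratio using in vitro plasma and brain protein binding values.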
# Cynomolgus monkey [15] = assay: Unbound plasma AUC (0 to 24 hrs) in cynomolgus monkey at 25 mg/kg, po administered for 7 days; assay type: ADME, organism-based, Macaca fascicularis; parameters: dose 25 mg/kg, route oral; conditions: in vivo
# Cynomolgus monkey [16] = assay: Unbound plasma AUC (0 to 24 hrs) in cynomolgus monkey at 10 mg/kg, po administered for 7 days; assay type: ADME, organism-based, Macaca fascicularis; parameters: dose 10 mg/kg, route oral; conditions: in vivo
# Rattus norvegicus [17] = assay: Unbound plasma AUC (0 to 24 hrs) in Sprague-Dawley rat at 100 mg/kg, po administered for 7 days; assay type: ADME, organism-based; parameters: dose 100 mg/kg, route oral; conditions: in vivo
# Rattus norvegicus [18] = assay: Unbound plasma AUC (0 to 24 hrs) in Sprague-Dawley rat at 50 mg/kg, po administered for 7 days; assay type: ADME, organism-based; parameters: dose 50 mg/kg, route oral; conditions: in vivo
# Rattus norvegicus [19] = assay: Unbound plasma AUC (0 to 24 hrs) in Sprague-Dawley rat at 10 mg/kg, po administered for 7 days; assay type: ADME, organism-based; parameters: dose 10 mg/kg, route oral; conditions: in vivo
# Rattus norvegicus [20] = assay: Toxicity in Sprague-Dawley rat assessed as mortality at 10 to 100 mg/kg, po administered for 7 days; assay type: organism-based; parameters: dose 10-100 mg/kg, route oral; conditions: in vivo, 168 h
# Rattus norvegicus [21] = assay: Unbound plasma AUC (0 to 24 hrs) in Sprague-Dawley rat at 100 mg/kg, po qd for 2 days; assay type: ADME, organism-based; parameters: dose 100 mg/kg, route oral; conditions: in vivo
# Rattus norvegicus [22] = assay: Genotoxicity in Sprague-Dawley rat assessed as micronucleated polychromatic erythrocytes in bone marrow at 100 mg/kg, po qd for 2 days; assay type: toxicity, organism-based; parameters: dose 100 mg/kg, route oral; conditions: in vivo, 48 h
# [23] = Plasma protein binding in cynomolgus monkey; assay type: ADME, cell-free, Macaca fascicularis; conditions: read-out: PPB (converted)
# Mus musculus [24] = assay: Inhibition of LRRK2 G2019S mutant phosphorylation at Ser1292 in po dosed BAC transgenic mouse brain after 1 to 24 hrs; assay type: functional, organism-based
# Method in brief: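 Single oral dose of 15 or 50 mg/kg in G2019S human LRRK2 BAC transgenic mice. Hippocampus sampled at 1, 3, 6 and 12 h (n = 4/dose) and at 24 h (n = 1) to measure pSer1292 LRRK2 and brain compound levels. Inhibition expressed relative to vehicle-dosed mice (n = 3), with a direct inhibition PK/PD model fitted.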
# Mus musculus [25] = assay: Inhibition of LRRK2 G2019S mutant phosphorylation at Ser1292 in ip dosed BAC transgenic mouse brain after 1 to 24 hrs; assay type: functional, organism-based
# Method in brief: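 Single ip injection of 10 or 50 mg/kg in BAC transgenic mice expressing human G2019S LRRK2. Hippocampus collected at 1, 2.5 or 6 h post-dose (n = 3/dose). pSer1292 LRRK2 and compound concentration measured in brain. Percent inhibition normalised to vehicle-dosed mice (n = 3), with a direct inhibition model fitted to the data.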
# [26] = biological target: 5-hydroxytryptamine receptor 2B (Homo sapiens) (UniProt P41595); assay: Inhibition of recombinant human 5HT2B receptor expressed in CHO cells at 10 uM; assay type: cell-based
# Chain of 5-hydroxytryptamine receptor 2B (Homo sapiens) (P41595 whole entry): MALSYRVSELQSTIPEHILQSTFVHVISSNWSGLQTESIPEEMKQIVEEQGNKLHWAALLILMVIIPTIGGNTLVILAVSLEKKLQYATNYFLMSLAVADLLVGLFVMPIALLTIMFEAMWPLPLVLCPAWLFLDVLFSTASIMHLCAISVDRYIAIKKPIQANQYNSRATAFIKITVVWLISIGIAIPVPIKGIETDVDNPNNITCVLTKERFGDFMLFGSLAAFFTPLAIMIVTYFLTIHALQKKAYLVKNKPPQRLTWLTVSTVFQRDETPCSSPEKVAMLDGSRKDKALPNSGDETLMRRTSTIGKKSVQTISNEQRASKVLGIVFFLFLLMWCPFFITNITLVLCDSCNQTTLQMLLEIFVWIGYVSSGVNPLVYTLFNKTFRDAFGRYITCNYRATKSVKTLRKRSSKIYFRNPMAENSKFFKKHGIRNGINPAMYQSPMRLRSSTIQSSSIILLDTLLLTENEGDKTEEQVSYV
# [27] = biological target: ALK tyrosine kinase receptor (Homo sapiens) (UniProt Q9UM73); assay: Inhibition of ALK at 0.1 uM
# Chain of ALK tyrosine kinase receptor (Homo sapiens) (Q9UM73 19-1620 limits assumed): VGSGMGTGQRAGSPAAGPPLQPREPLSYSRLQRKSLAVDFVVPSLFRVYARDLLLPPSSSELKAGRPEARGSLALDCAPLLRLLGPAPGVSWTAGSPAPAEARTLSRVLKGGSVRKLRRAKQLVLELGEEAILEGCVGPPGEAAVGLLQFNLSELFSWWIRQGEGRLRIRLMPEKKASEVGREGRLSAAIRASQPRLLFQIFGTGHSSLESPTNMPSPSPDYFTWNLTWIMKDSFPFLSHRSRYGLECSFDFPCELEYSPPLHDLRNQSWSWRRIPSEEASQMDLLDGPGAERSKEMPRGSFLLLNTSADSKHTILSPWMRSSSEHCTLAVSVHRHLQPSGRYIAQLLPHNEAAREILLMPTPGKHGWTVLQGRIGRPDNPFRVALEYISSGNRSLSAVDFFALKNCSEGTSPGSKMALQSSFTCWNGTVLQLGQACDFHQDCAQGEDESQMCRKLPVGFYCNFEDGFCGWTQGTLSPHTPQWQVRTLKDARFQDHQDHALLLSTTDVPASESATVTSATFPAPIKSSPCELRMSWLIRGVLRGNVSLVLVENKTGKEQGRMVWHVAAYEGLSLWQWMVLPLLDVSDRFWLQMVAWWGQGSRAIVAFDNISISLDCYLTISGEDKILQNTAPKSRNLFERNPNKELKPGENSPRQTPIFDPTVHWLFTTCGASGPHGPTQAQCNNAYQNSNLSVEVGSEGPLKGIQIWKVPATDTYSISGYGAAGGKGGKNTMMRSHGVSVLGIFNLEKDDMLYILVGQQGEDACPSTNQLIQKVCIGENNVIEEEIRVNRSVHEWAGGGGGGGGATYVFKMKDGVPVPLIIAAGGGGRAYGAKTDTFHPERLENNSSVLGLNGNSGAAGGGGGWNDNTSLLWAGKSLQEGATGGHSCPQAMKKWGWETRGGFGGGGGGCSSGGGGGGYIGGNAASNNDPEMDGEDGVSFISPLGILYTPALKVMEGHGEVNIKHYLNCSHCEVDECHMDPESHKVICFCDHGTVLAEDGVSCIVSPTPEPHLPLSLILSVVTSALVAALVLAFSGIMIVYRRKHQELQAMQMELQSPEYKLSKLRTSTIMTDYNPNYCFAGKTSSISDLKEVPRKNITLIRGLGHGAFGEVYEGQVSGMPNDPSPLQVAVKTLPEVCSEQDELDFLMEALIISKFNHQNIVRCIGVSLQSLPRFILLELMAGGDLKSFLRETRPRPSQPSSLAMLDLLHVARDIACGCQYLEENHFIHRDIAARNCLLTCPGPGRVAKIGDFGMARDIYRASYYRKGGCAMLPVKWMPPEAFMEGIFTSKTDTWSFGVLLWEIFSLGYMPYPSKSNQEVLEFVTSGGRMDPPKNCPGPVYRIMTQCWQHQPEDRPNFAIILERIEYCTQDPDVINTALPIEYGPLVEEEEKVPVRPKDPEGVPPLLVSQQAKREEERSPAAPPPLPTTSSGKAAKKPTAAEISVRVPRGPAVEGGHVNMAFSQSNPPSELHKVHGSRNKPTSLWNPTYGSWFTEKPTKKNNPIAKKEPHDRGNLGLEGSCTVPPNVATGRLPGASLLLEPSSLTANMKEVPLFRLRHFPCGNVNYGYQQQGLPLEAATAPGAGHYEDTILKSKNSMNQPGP
# Method in brief: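 Percent inhibition measured in a commercial kinase selectivity profiling panel, with compound tested at a single concentration of 0.1 μM.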
# [28] = biological target: T3, Leucine-rich repeat serine/threonine-protein kinase 2; conditions: 0.1 uM
SMILES,Ratio Ki [2],inhibition [5] [%],Papp A→B (MDR1 (human)) [nm/s],fraction unbound [6],CLhep predicted [7] [L/h/kg],CLhep predicted [8] [L/h/kg],Ratio Ki [9],IC50 [10] [nM],Ki [11] [nM],Ratio (MDCK),also measured
CNc1nc(Nc2ccc(C(=O)N3CCOCC3)cc2OC)ncc1C(F)(F)F,13,55,182,0.137,0.456,0.108,> 1930,9,2,1.2,Activity (Mus musculus [1]): Toxic; Activity (PBL): Toxic; Ki [3]: 25 nM; inhibition [4]: 98%
CNc1nc(Nc2ccc(-c3nnnn3C)cc2Cl)ncc1C(F)(F)F,3.3,,,,,,,100,8,0.7,solubility [12]: Insoluble; inhibition (INH) (Cytochrome P450 1A2): Active
CCNc1nc(Nc2cc(F)c(C(=O)N3CCOCC3)cc2OC)ncc1C(F)(F)F,53,> 65,104,0.034,0.84,0.192,> 3200,9,1,0.9,Ratio (Nucleic Acid): 0.82; fAUC (Cynomolgus monkey [13]): 7.8 µM·h; Kp uu at 168 h [14]: 0.6; fAUC (Cynomolgus monkey [15]): 3.1 µM·h; fAUC (Cynomolgus monkey [16]): 0.8 µM·h; fAUC (Rattus norvegicus [17]): 4.7 µM·h; fAUC (Rattus norvegicus [18]): 3.9 µM·h; fAUC (Rattus norvegicus [19]): 0.8 µM·h; Activity (Rattus norvegicus [20]): Non-toxic; fAUC (Rattus norvegicus [21]): 5.95 µM·h; Activity (Rattus norvegicus [22]): Non-toxic; fraction unbound [23]: 0.055; inhibition (Mus musculus [24]): Dose-dependent effect; inhibition (Mus musculus [25]): Dose-dependent effect; inhibition [26]: > 70%; inhibition [27]: > 65%; inhibition [28]: > 65%
